In ChEMBL document CHEMBL4665690, “Proversilins A-E, Drimane-Type Sesquiterpenoids from the Endophytic Aspergillus versicolor” (J Nat Prod, 2020):

Assays:
Type in all cases: functional, cell-based
HL-60 = test: Cytotoxicity against human HL-60 cells assessed as reduction in cell viability after 48 hrs by MTT assay; conditions: HL-60, 48 h
Procedure, shortened: (§1)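 Cells exposed 48 h to compounds at 0.0625 to 40 μM, with cisplatin and paclitaxel as positive controls. Survival read by MTT, absorbance at 570 nm. Data are means of three replicates. IC50 derived from a standard dose–response curve fit.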

SMMC-7721 = test: Cytotoxicity against human SMMC-7721 cells assessed as reduction in cell viability after 48 hrs by MTT assay; conditions: SMMC-7721, 48 h; procedure, shortened: as §1
A549 = test: Cytotoxicity against human A549 cells assessed as reduction in cell viability after 48 hrs by MTT assay; conditions: A549, 48 h; procedure, shortened: as §1
MCF7 = test: Cytotoxicity against human MCF7 cells assessed as reduction in cell viability after 48 hrs by MTT assay; conditions: MCF7, 48 h; procedure, shortened: as §1
SW480 = test: Cytotoxicity against human SW480 cells assessed as reduction in cell viability after 48 hrs by MTT assay; conditions: SW480, 48 h; procedure, shortened: as §1
NCM460 = test: Cytotoxicity against human NCM460 cells assessed as reduction in cell viability after 48 hrs by MTT assay; conditions: NCM460, 48 h; procedure, shortened: as §1

Row | Structure (SMILES) | IC50 (HL-60) [µM] | IC50 (SMMC-7721) [µM] | IC50 (A549) [µM] | IC50 (MCF7) [µM] | IC50 (SW480) [µM] | IC50 (NCM460) [µM]
1 | C[C@]1(CO)CCC[C@]2(C)C3=C(CC[C@@H]12)C(=O)OC3 | > 40 | > 40 | > 40 | > 40 | > 40 | > 40
2 | CC(=O)N[C@H](CC(=O)O[C@@H]1CC(C)(C)[C@@H]2CCC3=C(COC3=O)[C@@]2(C)C1)c1ccccc1 | 7.3 | 12.6 | 15 | 11.8 | 12.4 | > 40
3 | CC(=O)N[C@H](CC(=O)OC[C@@]1(C)CCC[C@]2(C)C3=C(CC[C@@H]12)C(=O)OC3)c1ccccc1 | > 40 | > 40 | > 40 | > 40 | > 40 | > 40
4 | CC(=O)N[C@H](CC(=O)O[C@@H]1C[C@](C)(CO)[C@@H]2CCC3=C(COC3=O)[C@@]2(C)C1)c1ccccc1 | > 40 | > 40 | > 40 | > 40 | > 40 | > 40
5 | CC(=O)N[C@H](CC(=O)O[C@@H]1C[C@](C)(C=O)[C@@H]2CCC3=C(COC3=O)[C@@]2(C)C1)c1ccccc1 | 9.9 | 19.4 | 28.4 | 18.3 | 16.4 | > 40
6 | CC(=O)O[C@H]1C(=O)[C@@]2(C)[C@H]([C@H](OC(=O)c3ccccc3)[C@]3(O)C[C@H](OC(=O)[C@H](O)[C@@H](NC(=O)c4ccccc4)c4ccccc4)C(C)=C1C3(C)C)[C@]1(OC(C)=O)CO[C@@H]1C[C@@H]2O [PACLITAXEL] | < 0.008 | < 0.008 | < 0.008 | < 0.008 | < 0.008 | < 0.008
